In brackets after ≈: the same amount, converted by molar mass. Activity calls are given as the source filed them. The calls are words filed in the database; no cut-off is given here.
Tests used:
Staphylococcus aureus [1] = test: Antimicrobial activity against methicillin resistant Staphylococcus aureus DM21455 by broth macrodilution method; assay type: functional
How it was run: (§1)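 Broth macrodilution MIC in Mueller Hinton broth following CLSI guidelines. Inoculum was prepared by direct colony suspension from an 18−20 h tryptic soy agar plate.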

[2] = Selectivity index, ratio of HC50 for induction of hemolysis in New Zealand white rabbit RBC to MIC for Staphylococcus aureus DM21455
Bacillus cereus = test: Antimicrobial activity against Bacillus cereus ATCC 11778 by broth macrodilution method; assay type: functional
How it was run: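 CLSI broth macrodilution in Mueller Hinton broth. Inoculum was made by direct colony suspension from colonies on an 18−20 h tryptic soy agar plate. The value is the MIC.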

Staphylococcus aureus [3] = test: Antimicrobial activity against Staphylococcus aureus DM4001 by broth macrodilution method; assay type: functional; how it was run: as §1
[4] = Induction of hemolysis in New Zealand white rabbit RBC after 1 hr; assay type: cell-based, Oryctolagus cuniculus, Erythrocyte; settings: for HC50 at 1 h: New Zealand white, red blood cells (RBC)
How it was run: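 Fresh red blood cells isolated from New Zealand white rabbits. Lysis measured over a compound concentration series; HC50 taken as the concentration lysing 50% of RBCs.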

[5] = Selectivity index, ratio of HC50 for induction of hemolysis in New Zealand white rabbit RBC to MIC for Staphylococcus aureus DM4001
[6] = Selectivity index, ratio of HC50 for induction of hemolysis in New Zealand white rabbit RBC to MIC for Staphylococcus aureus DM09809R
[7] = Selectivity index, ratio of HC50 for induction of hemolysis in New Zealand white rabbit RBC to MIC for Bacillus cereus ATCC 11778
Staphylococcus aureus [8] = test: Antimicrobial activity against methicillin resistant Staphylococcus aureus DM09809R by broth macrodilution method; assay type: functional; how it was run: as §1
[9] = Retention time of the compound; assay type: physicochemical
How it was run: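 Reverse-phase HPLC of 20 μL injections of a 10 μg/mL sample at 1 mL/min. Gradient: 5−55% ACN over 5 min, then 55−95% over 15 min.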

Staphylococcus aureus [10] = test: Bactericidal activity against Staphylococcus aureus DM21455 assessed as reduction in bacterial count 2048 ug/mL after 2 hrs by cell counting based time assay; assay type: functional, organism-based
How it was run: (§2)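 Time-kill at 35 °C with colonies taken from an 18−20 h tryptic soy agar plate and suspended in CA-MHB at 10^5−10^6 CFU/mL, then drug added. Aliquots taken at set times were diluted 10-fold serially in D/E neutralization broth, spread on tryptic soy agar, incubated 48−72 h at 35 °C, and colonies counted. Strains: MRSA DM21455, vanA and vanB VRE.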

Staphylococcus aureus [11] = test: Bactericidal activity against Staphylococcus aureus DM21455 assessed as reduction in bacterial count 2048 ug/mL after 24 hrs by cell counting based time assay; assay type: functional, organism-based; how it was run: as §2
Listeria monocytogenes = test: Antimicrobial activity against Listeria monocytogenes isolates by broth macrodilution method; assay type: functional
Staphylococcus aureus [12] = test: Antimicrobial activity against methicillin resistant Staphylococcus aureus DM21455 in presence of 4% BSA by broth macrodilution method; assay type: functional
How it was run: (§3)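 MIC by CLSI broth macrodilution in Mueller Hinton broth, with BSA added to the bacterial suspension at a final 4% w/v. Inoculum was made by direct colony suspension from an 18−20 h tryptic soy agar plate.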

Staphylococcus aureus [13] = test: Antimicrobial activity against Staphylococcus aureus ATCC 29213 in presence of 4% BSA by broth macrodilution method; assay type: functional; how it was run: as §3
Enterococcus [14] = test: Bactericidal activity against vancomycin-resistant Enterococcus isolates assessed as reduction in bacterial count 2048 ug/mL after 2 hrs by cell counting based time assay; assay type: functional, organism-based; how it was run: as §2
Enterococcus [15] = test: Bactericidal activity against vancomycin-resistant Enterococcus isolates assessed as reduction in bacterial count 2048 ug/mL after 24 hrs by cell counting based time assay; assay type: functional, organism-based; how it was run: as §2
Enterococcus [16] = test: Antimicrobial activity against vancomycin-sensitive Enterococcus isolates by broth macrodilution method; assay type: functional
Staphylococcus aureus [17] = test: Antimicrobial activity against Staphylococcus aureus ATCC 29213 in absence of 4% BSA by broth macrodilution method; assay type: functional; how it was run: as §1
Enterococcus [18] = test: Antimicrobial activity against vancomycin-resistant Enterococcus isolates by broth macrodilution method; assay type: functional
Staphylococcus aureus [19] = test: Antimicrobial activity against methicillin resistant Staphylococcus aureus DM21455 in absence of 4% BSA by broth macrodilution method; assay type: functional; how it was run: as §1
Corynebacterium jeikeium = test: Antimicrobial activity against Corynebacterium jeikeium isolates by broth macrodilution method; assay type: functional
Streptococcus = test: Antimicrobial activity against Streptococcus isolates by broth macrodilution method; assay type: functional

| SMILES | MIC (Staphylococcus aureus [1]) [µg/mL] | Selectivity Index [2] | MIC (Bacillus cereus) [µg/mL] | MIC (Staphylococcus aureus [3]) [µg/mL] | Selectivity Index [5] | Selectivity Index [6] | Selectivity Index [7] | MIC (Staphylococcus aureus [8]) [µg/mL] | Retention_time [9] [min] | HC50 at 1 h [4] [µg/mL] | also measured |
| --- | --- | --- | --- | --- | --- | --- | --- | --- | --- | --- | --- |
| CCCCCCCCNCCC[C@@H](C)[C@H]1CC[C@H]2[C@H]3[C@H](OCCCN)C[C@H]4C[C@H](OCCCN)CC[C@]4(C)[C@H]3C[C@H](OCCCN)[C@]12C | 0.4 (≈ 0.591 µM) | 73 | 0.4 (≈ 0.591 µM) | 0.4 (≈ 0.591 µM) | 73 | 73 | 73 | 0.4 (≈ 0.591 µM) | – | – | MHC ([4]; erythrocyte, 1 h): 29 µg/mL |
| COc1c(OCC(=O)N[C@@H](CCCNC(=N)N)C(=O)OC(C)(C)C)cc2oc3cc(OCC(=O)N[C@@H](CCCNC(=N)N)C(=O)OC(C)(C)C)c(CC=C(C)C)c(O)c3c(=O)c2c1CC=C(C)C | 12 (≈ 12.6 µM) | 7 | 12 (≈ 12.6 µM) | 12 (≈ 12.6 µM) | 7 | 7 | 7 | 12 (≈ 12.6 µM) | 9.51 | 79 | – |
| CN[C@H](CC(C)C)C(=O)N[C@H]1C(=O)N[C@@H](CC(N)=O)C(=O)N[C@H]2C(=O)N[C@H]3C(=O)N[C@H](C(=O)N[C@H](C(=O)O)c4cc(O)cc(O)c4-c4cc3ccc4O)[C@H](O)c3ccc(c(Cl)c3)Oc3cc2cc(c3O[C@@H]2O[C@H](CO)[C@@H](O)[C@H](O)[C@H]2O[C@H]2C[C@](C)(N)[C@H](O)[C@H](C)O2)Oc2ccc(cc2Cl)[C@H]1O [VANCOMYCIN] | – | – | – | – | – | – | – | – | – | – | Activity (Staphylococcus aureus [10]): inactive; Activity (Staphylococcus aureus [11]): inactive; MIC (Listeria monocytogenes): 0.5 µg/mL (≈ 0.345 µM); MIC (Staphylococcus aureus [12]): 0.78 µg/mL; MIC (Staphylococcus aureus [13]): 1.56 µg/mL; Activity (Enterococcus [14]): inactive; Activity (Enterococcus [15]): inactive; MIC (Enterococcus [16]): 1 µg/mL (≈ 0.69 µM); MIC (Staphylococcus aureus [17]): 0.78 µg/mL (≈ 0.538 µM); MIC (Enterococcus [18]): 8 µg/mL (≈ 5.52 µM); MIC (Staphylococcus aureus [19]): 0.78 µg/mL (≈ 0.538 µM); MIC (Corynebacterium jeikeium): 0.5 µg/mL (≈ 0.345 µM); MIC (Streptococcus): 0.5 µg/mL (≈ 0.345 µM) |
| O=c1c2ccc(OCCCCBr)cc2oc2cc(OCCCCBr)cc(O)c12 | – | – | – | > 50 | – | – | – | – | – | – | – |
| CCN(CC)CCCCOc1ccc2c(=O)c3c(O)cc(OCCCCN(CC)CC)cc3oc2c1 | – | – | – | > 50 | – | – | – | – | – | – | – |
| O=c1c2ccc(O)cc2oc2cc(O)cc(O)c12 | – | – | – | > 50 | – | – | – | – | – | – | – |
| COc1c(OCC(=O)N[C@@H](CCCNC(=N)N)C(N)=O)cc2oc3cc(OCC(=O)N[C@@H](CCCNC(=N)N)C(N)=O)c(CC=C(C)C)c(O)c3c(=O)c2c1CC=C(C)C | 1 (≈ 1.19 µM) | 128 | 6 (≈ 7.17 µM) | 6 (≈ 7.17 µM) | 13 | 13 | 13 | 6 (≈ 7.17 µM) | 7.4 | 128 | – |
| CCOC(=O)[C@H](CCCNC(=N)N)NC(=O)COc1cc2oc3cc(OCC(=O)N[C@@H](CCCNC(=N)N)C(=O)OCC)c(OC)c(CC=C(C)C)c3c(=O)c2c(O)c1CC=C(C)C | 6 (≈ 6.7 µM) | 9 | 12 (≈ 13.4 µM) | 6 (≈ 6.7 µM) | 9 | 5 | 5 | 12 (≈ 13.4 µM) | 8.38 | 56 | – |
| COC(=O)C(Cc1cnc[nH]1)NC(=O)COc1cc2oc3cc(OCC(=O)NC(Cc4cnc[nH]4)C(=O)OC)c(OC)c(CC=C(C)C)c3c(=O)c2c(O)c1CC=C(C)C (centres undefined) | > 50 | – | > 50 | > 50 | – | – | – | > 50 | – | > 400 | – |
| N=C(N)NCCCCC(=O)Nc1cc(C(F)(F)F)cc(NC(=O)c2cc(C(=O)Nc3cc(C(F)(F)F)cc(NC(=O)CCCCNC(=N)N)c3O[C@@H]3CCNC3)ncn2)c1O[C@@H]1CCNC1 [BRILACIDIN] | 4 (≈ 4.27 µM) | 44 | 4 (≈ 4.27 µM) | 4 (≈ 4.27 µM) | 44 | 44 | 44 | 4 (≈ 4.27 µM) | – | 175 | – |

— ChEMBL document CHEMBL3414569, “Amino acid modified xanthone derivatives: novel, highly promising membrane-active antimicrobials for multidrug-resistant Gram-positive bacterial infections” (J Med Chem, 2015)
